According to ChEMBL document CHEMBL1641444, “Synthesis and evaluation of 6-[1-(2-[(18)F]fluoro-3-pyridyl)-5-methyl-1H-1,2,3-triazol-4-yl]quinoline for positron emission tomography imaging of the metabotropic glutamate receptor type 1 in brain” (Bioorg Med Chem, 2011):
Values belong to the compound of their own block, whether it stands above or below them.

Assays:
[1] = biological target: T1, Metabotropic glutamate receptor 1 (Homo sapiens, UniProt Q13255); experiment: Binding affinity to mGluR1
T1 sequence (Q13255 whole entry): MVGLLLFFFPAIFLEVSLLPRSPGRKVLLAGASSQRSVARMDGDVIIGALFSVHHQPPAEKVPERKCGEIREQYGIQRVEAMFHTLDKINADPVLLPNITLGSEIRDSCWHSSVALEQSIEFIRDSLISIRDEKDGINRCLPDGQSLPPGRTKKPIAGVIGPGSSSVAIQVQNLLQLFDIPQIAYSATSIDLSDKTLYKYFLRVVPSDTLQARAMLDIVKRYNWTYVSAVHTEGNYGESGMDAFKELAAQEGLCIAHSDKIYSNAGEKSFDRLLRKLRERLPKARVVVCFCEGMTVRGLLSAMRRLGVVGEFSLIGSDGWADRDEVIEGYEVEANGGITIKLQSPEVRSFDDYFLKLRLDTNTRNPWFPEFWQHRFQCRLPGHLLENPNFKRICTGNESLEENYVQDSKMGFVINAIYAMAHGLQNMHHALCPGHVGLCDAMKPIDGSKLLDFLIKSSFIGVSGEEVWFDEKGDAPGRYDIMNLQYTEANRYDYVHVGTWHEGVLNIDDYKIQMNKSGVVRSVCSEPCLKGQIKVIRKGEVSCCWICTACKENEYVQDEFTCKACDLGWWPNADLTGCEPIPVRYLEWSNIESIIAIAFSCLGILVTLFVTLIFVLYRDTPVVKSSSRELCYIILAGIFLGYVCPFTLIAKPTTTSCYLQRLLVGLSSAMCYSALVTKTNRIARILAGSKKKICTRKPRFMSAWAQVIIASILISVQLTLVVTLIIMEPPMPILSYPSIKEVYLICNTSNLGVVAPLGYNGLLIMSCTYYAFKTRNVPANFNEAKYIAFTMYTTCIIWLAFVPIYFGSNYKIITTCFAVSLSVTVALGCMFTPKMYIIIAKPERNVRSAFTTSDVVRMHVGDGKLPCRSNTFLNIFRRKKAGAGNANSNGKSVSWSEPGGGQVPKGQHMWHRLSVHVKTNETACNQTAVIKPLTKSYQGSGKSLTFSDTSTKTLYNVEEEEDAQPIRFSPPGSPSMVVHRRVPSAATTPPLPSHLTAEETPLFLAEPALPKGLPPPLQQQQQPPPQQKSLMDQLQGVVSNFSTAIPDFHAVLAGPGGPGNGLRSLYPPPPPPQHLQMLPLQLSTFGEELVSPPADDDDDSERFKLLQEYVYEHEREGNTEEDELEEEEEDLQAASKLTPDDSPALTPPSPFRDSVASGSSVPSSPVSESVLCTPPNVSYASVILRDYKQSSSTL

[2] = biological target: Metabotropic glutamate receptor 1 (Rattus norvegicus) (UniProt P23385); experiment: Binding affinity to mGluR1 in Sprague-Dawley rat thalamus at 0.023 nM after 30 mins by autoradiography; type: tissue-based; conditions: tested as the 18F-labelled form
Metabotropic glutamate receptor 1 (Rattus norvegicus), sequence (P23385 19-1199 limits assumed): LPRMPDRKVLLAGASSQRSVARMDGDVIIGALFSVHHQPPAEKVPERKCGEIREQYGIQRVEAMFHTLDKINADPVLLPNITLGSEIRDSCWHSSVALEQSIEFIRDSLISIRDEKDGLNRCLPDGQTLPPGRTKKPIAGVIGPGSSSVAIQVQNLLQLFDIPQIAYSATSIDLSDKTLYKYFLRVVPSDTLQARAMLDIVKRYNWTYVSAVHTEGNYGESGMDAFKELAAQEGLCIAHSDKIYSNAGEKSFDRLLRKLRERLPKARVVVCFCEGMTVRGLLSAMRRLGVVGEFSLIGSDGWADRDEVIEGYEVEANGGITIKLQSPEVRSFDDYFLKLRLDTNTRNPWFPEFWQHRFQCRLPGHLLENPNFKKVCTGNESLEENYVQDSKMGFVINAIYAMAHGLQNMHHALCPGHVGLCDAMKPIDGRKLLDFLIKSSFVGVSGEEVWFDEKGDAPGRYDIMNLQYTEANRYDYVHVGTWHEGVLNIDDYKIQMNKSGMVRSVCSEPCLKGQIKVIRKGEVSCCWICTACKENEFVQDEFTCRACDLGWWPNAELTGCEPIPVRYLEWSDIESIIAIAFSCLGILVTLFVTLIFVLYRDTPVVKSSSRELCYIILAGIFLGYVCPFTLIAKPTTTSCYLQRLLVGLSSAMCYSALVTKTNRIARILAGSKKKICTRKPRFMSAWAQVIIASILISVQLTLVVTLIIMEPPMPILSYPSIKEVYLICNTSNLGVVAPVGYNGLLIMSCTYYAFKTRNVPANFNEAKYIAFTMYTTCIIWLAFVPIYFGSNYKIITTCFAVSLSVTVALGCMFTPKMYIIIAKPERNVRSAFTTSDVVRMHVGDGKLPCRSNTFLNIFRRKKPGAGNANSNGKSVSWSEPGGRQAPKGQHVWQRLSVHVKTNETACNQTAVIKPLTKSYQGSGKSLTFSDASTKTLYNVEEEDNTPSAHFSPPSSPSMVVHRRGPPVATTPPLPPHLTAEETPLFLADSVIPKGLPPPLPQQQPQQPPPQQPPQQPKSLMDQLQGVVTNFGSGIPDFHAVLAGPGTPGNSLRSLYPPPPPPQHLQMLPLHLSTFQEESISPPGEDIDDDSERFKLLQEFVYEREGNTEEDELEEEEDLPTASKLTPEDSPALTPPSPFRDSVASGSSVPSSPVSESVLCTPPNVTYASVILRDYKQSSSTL
Method in brief: (§1)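 Rat brain sections were preincubated 3 × 5 min at room temperature in 50 mM Tris–HCl, pH 7.4, with 1.2 mM MgCl2 and 2 mM CaCl2. They were then incubated 30 min at room temperature in fresh buffer with 0.023 nM [18F]ligand, alone or with MPEP at two levels. Sections were washed 3 × 5 min in cold buffer, rinsed in cold water and dried. Imaging-plate autoradiography followed; regional PSL/mm2 was taken minus 1.5 PSL/mm2 background. Means ± SD, n = 6–8 per group.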

[3] = biological target: Metabotropic glutamate receptor 1 (Rattus norvegicus) (UniProt P23385); experiment: Binding affinity to mGluR1 in Sprague-Dawley rat olfactory bulb at 0.023 nM after 30 mins by autoradiography in presence of 10 uM of mGluR5 antagonist MPEP; conditions: tested as the 18F-labelled form; method in brief: as §1
[4] = biological target: Metabotropic glutamate receptor 1 (Rattus norvegicus) (UniProt P23385); experiment: Binding affinity to mGluR1 in Sprague-Dawley rat striatum at 0.023 nM after 30 mins by autoradiography in presence of 1 uM of mGluR5 antagonist MPEP; type: tissue-based; conditions: tested as the 18F-labelled form; method in brief: as §1
[5] = biological target: Metabotropic glutamate receptor 1 (Rattus norvegicus) (UniProt P23385); experiment: Binding affinity to mGluR1 in Sprague-Dawley rat whole brain at 0.023 nM after 30 mins by autoradiography in presence of mGluRl antagonist FPTQ
Method in brief: (§2)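 Sections were incubated as for the regional assay: 0.023 nM [18F]ligand, 30 min at room temperature, in 50 mM Tris–HCl pH 7.4 with MgCl2 and CaCl2, after 3 × 5 min preincubation. Unlabeled ligand or JNJ-16259685 was co-incubated to define specific binding. Sections were washed cold and exposed to imaging plates. ROIs covered the whole brain; values are PSL/mm2 minus background. n = 6–8.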

[6] = biological target: Metabotropic glutamate receptor 1 (Rattus norvegicus) (UniProt P23385); experiment: Binding affinity to mGluR1 in Sprague-Dawley rat cerebral cortex at 0.023 nM after 30 mins by autoradiography in presence of 10 uM of mGluR5 antagonist MPEP; type: tissue-based; conditions: tested as the 18F-labelled form; method in brief: as §1
[7] = biological target: Metabotropic glutamate receptor 1 (Rattus norvegicus) (UniProt P23385); experiment: Binding affinity to mGluR1 in Sprague-Dawley rat hippocampus at 0.023 nM after 30 mins by autoradiography; type: tissue-based; conditions: tested as the 18F-labelled form; method in brief: as §1
[8] = biological target: Metabotropic glutamate receptor 1 (Rattus norvegicus) (UniProt P23385); experiment: Binding affinity to mGluR1 in Sprague-Dawley rat thalamus at 0.023 nM after 30 mins by autoradiography in presence of 10 uM of mGluR5 antagonist MPEP; conditions: tested as the 18F-labelled form; method in brief: as §1
[9] = biological target: Metabotropic glutamate receptor 1 (Rattus norvegicus) (UniProt P23385); experiment: Binding affinity to mGluR1 in Sprague-Dawley rat cerebral cortex at 0.023 nM after 30 mins by autoradiography in presence of 1 uM of mGluR5 antagonist MPEP; type: tissue-based; conditions: tested as the 18F-labelled form; method in brief: as §1
[10] = biological target: Metabotropic glutamate receptor 1 (Rattus norvegicus) (UniProt P23385); experiment: Binding affinity to mGluR1 in Sprague-Dawley rat cerebral cortex at 0.023 nM after 30 mins by autoradiography; type: tissue-based; conditions: tested as the 18F-labelled form; method in brief: as §1
[11] = biological target: Metabotropic glutamate receptor 1 (Rattus norvegicus) (UniProt P23385); experiment: Binding affinity to mGluR1 in Sprague-Dawley rat whole brain assessed as reduction of total radioactivity at 0.023 nM after 30 mins by autoradiography in presence of mGluRl antagonist FPTQ; set-up: scale not given: the % may be the effect or the level left
[12] = biological target: Metabotropic glutamate receptor 1 (Rattus norvegicus) (UniProt P23385); experiment: Binding affinity to mGluR1 in Sprague-Dawley rat hippocampus at 0.023 nM after 30 mins by autoradiography in presence of 10 uM of mGluR5 antagonist MPEP; type: tissue-based; conditions: tested as the 18F-labelled form; method in brief: as §1
[13] = biological target: Metabotropic glutamate receptor 1 (Rattus norvegicus) (UniProt P23385); experiment: Binding affinity to mGluR1 in Sprague-Dawley rat striatum at 0.023 nM after 30 mins by autoradiography in presence of 10 uM of mGluR5 antagonist MPEP; type: tissue-based; conditions: tested as the 18F-labelled form; method in brief: as §1
[14] = biological target: Metabotropic glutamate receptor 1 (Rattus norvegicus) (UniProt P23385); experiment: Binding affinity to mGluR1 in Sprague-Dawley rat striatum at 0.023 nM after 30 mins by autoradiography; conditions: tested as the 18F-labelled form; method in brief: as §1
[15] = biological target: Metabotropic glutamate receptor 1 (Rattus norvegicus) (UniProt P23385); experiment: Binding affinity to mGluR1 in Sprague-Dawley rat cerebellum at 0.023 nM after 30 mins by autoradiography; type: tissue-based; conditions: tested as the 18F-labelled form; method in brief: as §1
[16] = biological target: Metabotropic glutamate receptor 1 (Rattus norvegicus) (UniProt P23385); experiment: Binding affinity to mGluR1 in Sprague-Dawley rat pons-medulla at 0.023 nM after 30 mins by autoradiography in presence of 1 uM of mGluR5 antagonist MPEP; conditions: tested as the 18F-labelled form; method in brief: as §1
[17] = biological target: Metabotropic glutamate receptor 1 (Rattus norvegicus) (UniProt P23385); experiment: Binding affinity to mGluR1 in Sprague-Dawley rat olfactory bulb at 0.023 nM after 30 mins by autoradiography in presence of 1 uM of mGluR5 antagonist MPEP; conditions: tested as the 18F-labelled form; method in brief: as §1
[18] = biological target: Metabotropic glutamate receptor 1 (Rattus norvegicus) (UniProt P23385); experiment: Binding affinity to mGluR1 in Sprague-Dawley rat pons-medulla at 0.023 nM after 30 mins by autoradiography; conditions: tested as the 18F-labelled form; method in brief: as §1
[19] = biological target: Metabotropic glutamate receptor 1 (Rattus norvegicus) (UniProt P23385); experiment: Binding affinity to mGluR1 in Sprague-Dawley rat cerebellum at 0.023 nM after 30 mins by autoradiography in presence of 10 uM of mGluR5 antagonist MPEP; type: tissue-based; conditions: tested as the 18F-labelled form; method in brief: as §1
[20] = biological target: T1, Metabotropic glutamate receptor 1; experiment: Binding affinity to human mGluR1
[21] = biological target: Metabotropic glutamate receptor 1 (Mus musculus, UniProt P97772); experiment: Binding affinity to mouse mGluR1
Metabotropic glutamate receptor 1 (Mus musculus, UniProt P97772), sequence (P97772 whole entry): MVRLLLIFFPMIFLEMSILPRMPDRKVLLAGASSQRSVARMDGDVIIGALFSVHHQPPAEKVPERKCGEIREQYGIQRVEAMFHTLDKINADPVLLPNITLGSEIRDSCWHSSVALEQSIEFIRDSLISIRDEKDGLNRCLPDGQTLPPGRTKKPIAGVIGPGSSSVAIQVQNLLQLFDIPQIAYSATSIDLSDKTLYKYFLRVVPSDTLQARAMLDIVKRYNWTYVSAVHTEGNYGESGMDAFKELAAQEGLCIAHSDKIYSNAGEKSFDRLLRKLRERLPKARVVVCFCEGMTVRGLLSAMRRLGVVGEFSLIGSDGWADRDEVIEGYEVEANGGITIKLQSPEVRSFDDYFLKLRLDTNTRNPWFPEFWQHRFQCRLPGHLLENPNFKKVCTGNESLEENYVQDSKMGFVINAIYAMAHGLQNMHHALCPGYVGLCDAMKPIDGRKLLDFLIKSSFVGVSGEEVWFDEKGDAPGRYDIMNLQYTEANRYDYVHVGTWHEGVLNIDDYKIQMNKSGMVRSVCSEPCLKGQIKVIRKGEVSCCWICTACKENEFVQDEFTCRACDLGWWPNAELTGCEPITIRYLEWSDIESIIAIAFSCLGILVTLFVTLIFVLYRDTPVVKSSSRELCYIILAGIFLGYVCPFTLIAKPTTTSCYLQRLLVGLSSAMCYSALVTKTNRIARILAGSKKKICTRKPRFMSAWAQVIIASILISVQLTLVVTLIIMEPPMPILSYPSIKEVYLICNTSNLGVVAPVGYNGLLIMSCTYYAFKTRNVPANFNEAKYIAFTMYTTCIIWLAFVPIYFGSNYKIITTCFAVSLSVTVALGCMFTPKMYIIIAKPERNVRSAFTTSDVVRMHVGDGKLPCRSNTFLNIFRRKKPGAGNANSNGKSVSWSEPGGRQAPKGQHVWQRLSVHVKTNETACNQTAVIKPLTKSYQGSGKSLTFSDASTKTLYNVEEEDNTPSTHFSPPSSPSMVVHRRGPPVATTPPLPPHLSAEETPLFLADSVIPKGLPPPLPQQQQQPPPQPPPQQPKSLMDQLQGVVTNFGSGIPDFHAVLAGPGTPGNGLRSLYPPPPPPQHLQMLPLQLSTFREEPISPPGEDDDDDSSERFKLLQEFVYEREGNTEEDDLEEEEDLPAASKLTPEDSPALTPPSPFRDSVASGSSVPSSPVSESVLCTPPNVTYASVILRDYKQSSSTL

[22] = biological target: Metabotropic glutamate receptor 1 (Rattus norvegicus) (UniProt P23385); experiment: Binding affinity to mGluR1 in Sprague-Dawley rat hippocampus at 0.023 nM after 30 mins by autoradiography in presence of 1 uM of mGluR5 antagonist MPEP; type: tissue-based; conditions: tested as the 18F-labelled form; method in brief: as §1
[23] = biological target: Metabotropic glutamate receptor 1 (Rattus norvegicus) (UniProt P23385); experiment: Binding affinity to mGluR1 in Sprague-Dawley rat cerebellum at 0.023 nM after 30 mins by autoradiography in presence of 1 uM of mGluR5 antagonist MPEP; type: tissue-based; conditions: tested as the 18F-labelled form; method in brief: as §1
[24] = biological target: Metabotropic glutamate receptor 1 (Rattus norvegicus) (UniProt P23385); experiment: Binding affinity to mGluR1 in Sprague-Dawley rat thalamus at 0.023 nM after 30 mins by autoradiography in presence of 1 uM of mGluR5 antagonist MPEP; type: tissue-based; conditions: tested as the 18F-labelled form; method in brief: as §1
[25] = biological target: Metabotropic glutamate receptor 1 (Rattus norvegicus) (UniProt P23385); experiment: Binding affinity to mGluR1 in Sprague-Dawley rat pons-medulla at 0.023 nM after 30 mins by autoradiography in presence of 10 uM of mGluR5 antagonist MPEP; conditions: tested as the 18F-labelled form; method in brief: as §1
[26] = biological target: Metabotropic glutamate receptor 1 (Rattus norvegicus) (UniProt P23385); experiment: Binding affinity to mGluR1 in Sprague-Dawley rat olfactory bulb at 0.023 nM after 30 mins by autoradiography; conditions: tested as the 18F-labelled form; method in brief: as §1
[27] = biological target: Metabotropic glutamate receptor 1 (Rattus norvegicus) (UniProt P23385); experiment: Binding affinity to mGluR1 in Sprague-Dawley rat whole brain at 0.023 nM after 30 mins by autoradiography in presence of mGluRl antagonist JNJ-16259685; method in brief: as §2
[28] = biological target: Metabotropic glutamate receptor 1 (Rattus norvegicus) (UniProt P23385); experiment: Binding affinity to mGluR1 in Sprague-Dawley rat brain assessed as decrease of total binding at 0.023 nM after 30 mins by autoradiography in presence of 10 uM of mGluR5 antagonist MPEP; type: tissue-based; set-up: scale not given: the % may be the effect or the level left; method in brief: as §1

Ki [1]: 0.4 nM
SMILES: CCCN1Cc2cc(-c3nnn(-c4cccnc4[18F])c3C)ccc2C1=O

Activity [2]: 189 PSL/mm2
Activity [3]: 49 PSL/mm2
Activity [4]: 61.7 PSL/mm2
Activity [5]: 0.6 PSL/mm2
Activity [6]: 15.7 PSL/mm2
Activity [7]: 112 PSL/mm2
Activity [8]: 116 PSL/mm2
Activity [9]: 23.6 PSL/mm2
Activity [10]: 28.2 PSL/mm2
Activity [11]: < 3%
Activity [12]: 69.4 PSL/mm2
Activity [13]: 40.1 PSL/mm2
Activity [14]: 70.7 PSL/mm2
Activity [15]: 409 PSL/mm2
Activity [16]: 15.2 PSL/mm2
Activity [17]: 76 PSL/mm2
Activity [18]: 17.5 PSL/mm2
Activity [19]: 285 PSL/mm2
IC50 [20]: 3.6 nM
IC50 [21]: 1.4 nM
Activity [22]: 97.4 PSL/mm2
Activity [23]: 398 PSL/mm2
Activity [24]: 169 PSL/mm2
Activity [25]: 9.5 PSL/mm2
Activity [26]: 88.7 PSL/mm2
Activity [27]: 0.5 PSL/mm2
Activity [28]: 30%
SMILES: Cc1c(-c2ccc3ncccc3c2)nnn1-c1cccnc1F

The remaining lines, values behind:

SMILES: COCCN([11CH3])Cc1ccc2nc3sc(C(=O)N(C)C4CCCCC4)cn3c2c1
Ki [1]: 4.8 nM

SMILES: CO[C@H]1CC[C@@H](C(=O)c2ccc3nc4c(cc3c2)CCCO4)CC1
Ki [1]: 0.34 nM

SMILES: CCc1cc2cc(C(=O)[C@H]3CC[C@@H](OC)CC3)ccc2nc1[11CH3]
Ki [1]: 0.87 nM
